# Rows were chosen to be rich in hits. Some 9.3% of all compounds tested hit in one or more screens of this group.
# tolC growth inh: E. coli tolC mutant growth inhibition; AID 573; hit rate 2.2% among 65,000; E. coli BW25113 tolC mutant growth, OD615; growth inhibition, % at 10 µM (by protocol);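 active = growth inhibition at or above a cutoff equal to the mean over every tested compound plus 3 SD, cut at about 60% in these data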;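 also: growth measured after 20 h incubation at 37 °C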
#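 Material: E. coli BW25113 ΔtolC::kan, tolC deletion mutant strain. Measure: percent growth inhibition. Schedule: 37 °C, 20 h exposure. Doses: single-point testing at 10 µM. Signal: A615 absorbance measurement. Buffer or medium: kanamycin-containing LB broth (50 µg/mL).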
# PostGolgi ctrl: growth of the yeast control strain, post-Golgi counter-screen | efflux-deficient yeast background strain, growth absorbance A615, 16 h | inhibition, % at 10 µM | hit rate 5% among 98,000
# D1 allo mod: allosteric modulators of human D1 dopamine receptor. HEK293 D1, CRE-luciferase, dopamine EC30 potentiation; actives deviate in either direction. hit rate 5.9% among 58,000. AID 641. P21728. B-score at 10 µM;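 active = luminescence count or its row- and column-corrected plate score outside the 99.7% band of the plate's sample wells, on either side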
# DAT uptake mod: changed human dopamine transporter uptake under cocaine IC80 | Q01959 | LLC-PK1 hDAT cells, [14C]-dopamine uptake with cocaine IC80; actives deviate in either direction | B-score at 10 µM | hit rate 1.3% among 110,000;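 active = Z score or B-score, a plate-position-corrected score, falls beyond the plate's 99.7% confidence bounds, in either direction; inactive = both scores lie inside the 99.7% bounds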;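 also: scored against the spread of the other compound wells on the same plate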
# Target sequence (Q01959 whole entry, looked up): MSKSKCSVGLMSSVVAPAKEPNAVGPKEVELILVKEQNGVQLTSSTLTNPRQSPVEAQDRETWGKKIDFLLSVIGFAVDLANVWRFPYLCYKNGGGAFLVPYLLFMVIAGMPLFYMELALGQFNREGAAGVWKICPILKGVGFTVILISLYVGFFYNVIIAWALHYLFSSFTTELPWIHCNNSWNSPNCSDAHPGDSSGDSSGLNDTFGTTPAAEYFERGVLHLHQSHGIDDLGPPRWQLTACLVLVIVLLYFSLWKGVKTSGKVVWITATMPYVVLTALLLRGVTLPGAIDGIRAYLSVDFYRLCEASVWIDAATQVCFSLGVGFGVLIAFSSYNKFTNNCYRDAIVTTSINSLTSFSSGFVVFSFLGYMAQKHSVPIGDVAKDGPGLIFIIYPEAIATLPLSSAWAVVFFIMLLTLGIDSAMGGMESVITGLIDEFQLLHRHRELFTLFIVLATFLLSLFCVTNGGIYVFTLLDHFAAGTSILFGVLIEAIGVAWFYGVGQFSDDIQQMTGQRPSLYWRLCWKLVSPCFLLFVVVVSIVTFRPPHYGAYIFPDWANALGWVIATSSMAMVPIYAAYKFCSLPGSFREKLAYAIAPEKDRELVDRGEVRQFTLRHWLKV
# PostGolgi yeast: growth inhibition of a yeast mutant, post-Golgi transport screen | post-Golgi transport phenotypic cell assay | inhibition, % at 10 µM | hit rate 0.9% among 98,000 | AID 739;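 also: yeast cells grown in 1536-well plates; yeast grown about 18 h at 30C before absorbance read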
# Ecoli WT expand: growth inhibitors of E. coli BW25113 wild type | OD600 absorbance | growth inhibition, % at 100 µM | hit rate 0.15% among 98,000 | AID 710;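 active = growth inhibition above about 50% at one test dose, limit read from the data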;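 also: growth measured after 20 h incubation at 37 °C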
# * = called active by the depositor; x = not tested or not shown. Rule as the data show it, unless noted: active = inhibition above about 30%; inactive = the rest.
SMILES,tolC growth inh,PostGolgi ctrl,D1 allo mod,DAT uptake mod,PostGolgi yeast,Ecoli WT expand
COc1ccccc1N1CCN(C(=O)c2cnn3cccnc23)CC1,-20,-2,0.83,0.085,2,-3
CCO[C@@H]1OC(C(=O)NCc2nc3ccccc3[nH]2)=C[C@H](c2ccc(C(F)(F)F)cc2)[C@H]1CCCO,x,x,x,1.3,x,x
OC(CNCC1CCCO1)Cn1c2ccc(Cl)cc2c2cc(Cl)ccc21 (configuration not stated),x,103*,x,0.25,90*,65*
COC(=O)c1ccccc1NC(=O)CN(C)S(=O)(=O)c1cc(C)ccc1OC,22,14,-0.39,0.15,-5,-1
Cc1cc([N+](=O)[O-])ccc1NC(=S)NC(=O)C(c1ccccc1)c1ccccc1,x,46*,x,0.17,7,-16
CCCc1nc(SCC(=O)N2CCc3ccccc3C2)c2ccccc2n1,x,33*,x,0.37,2,-11
N=C1C=CC=C2C1=NC1(CCCCC1)N2O,-5,2,1.5,-0.084,-1,4
S=C(NCc1ccco1)Nc1ccc(Cl)c(Cl)c1,x,41*,x,-1.9,4,47
CCc1c(C)nc(N)n2c(SCC(=O)N3CCN(c4ccccc4OC)CC3)nnc12,-2,x,-1.1,x,x,x
Cc1onc(-c2ccccc2)c1-c1n[nH]c(=S)n1-c1ccccc1,x,x,x,-0.03,x,x
c1ccc(-c2ccc3c(c2)c2c4n3CCN=C4CCC2)cc1,x,14,x,1.7,1,36
CCCCCCN=CC1=C(O)C(C(=O)OC)C(C)(C)CC1=O (configuration not stated),-1,11,0.66,0.31,2,3
CCOC(=O)c1ccc(NC(=O)CCc2nc(-c3ccccc3)no2)cc1,53,9,-0.042,-0.01,2,2
CCn1c(-c2cc(Br)cc(OC)c2O)nc2cc(S(=O)(=O)N(C)C)ccc21,54,1,x,-0.26,-2,2
Cc1ccc(C(=O)C2CCN(CC(=O)Nc3ccc(N(C)C)cc3)CC2)cc1,6,2,0.21,0.19,0,3
COc1ccc(/C=C(/C(=O)Nc2ccccc2C(=O)NC(C)C)c2ccccc2)cc1,x,30,x,0.89,2,-30
COc1ccc(-n2nc(C(=O)NCC(=O)NCc3ccc(F)cc3)c3ccccc3c2=O)c(OC)c1,x,11,x,-0.82,4,-6
CC/C(=C\C(=O)c1ccncc1)Nc1ccc(Br)cc1,x,37*,x,0.098,34*,8
N=c1c2c(n(Cc3ccc(F)cc3)c3c1CCC3)CCC2,15,-1,0.23,-5.2*,13,-1
CC(=O)SCC(Cc1ccccc1)C(=O)NCC(=O)OCc1ccccc1 (configuration not stated),x,x,x,-1.3,x,x
O=C(Nc1nccs1)c1nc(-c2ccccc2)n(-c2ccccc2)n1,-4,30,0.56,0.03,-7,-6
O=c1oc2ccccc2n1CCc1ccccc1,-5,19,-0.083,1.2,7,6
CCOC(=O)c1c(CN(CC)CC)oc2cc(Br)c(O)cc12,1,11,2.5,4.1*,1,14
CCOc1ccc(OCC)c(NC(=O)CN2CCN(c3cccc(C)c3C)CC2)c1,-16,16,x,0.63,8,-18
Cc1ccc(C2N(c3ccc(Cl)c(Cl)c3)C(=O)C3CCCN32)o1 (configuration not stated),2,1,-1.4,0.29,40*,21
SMILES,tolC growth inh,PostGolgi ctrl,D1 allo mod,DAT uptake mod,PostGolgi yeast,Ecoli WT expand
CCOc1ccc(C(=O)/C=C/c2ccccc2C(F)(F)F)cc1,x,5,x,-0.037,-7,-1
CCN(CC)S(=O)(=O)c1cc(NC(=O)C(=O)c2c(-c3ccccc3)cc3ccccn23)ccc1C,x,13,x,1.7,-2,-16
CC(=O)Nc1ccccc1NS(=O)(=O)c1ccc(Cl)cc1,x,5,x,0.44,36*,3
O=C(c1ccco1)n1nc(NCc2ccccc2)nc1NCc1ccccc1,-1,79*,-0.55,-0.067,2,-3
O=C(OCC#CCSc1nnc(-c2ccc([N+](=O)[O-])cc2)o1)c1cccs1,x,6,x,1.2,3,-7
Cc1ccc(C(=O)c2cc3ccccc3o2)cc1,x,3,x,0.02,0,5
Cc1ccccc1-c1nc(S(=O)(=O)c2ccc(Cl)cc2)c(NCCN2CCOCC2)o1,x,22,x,1.9*,7,-10
C#CCNC(=O)C1=C[C@H](c2cn(C(C)=O)c3ccccc23)C[C@H](OCc2ccc(CO)cc2)O1,x,x,x,-0.081,x,x
O=C1CC(c2ccco2)Cc2nc(N3CCc4ccccc4C3)ncc21 (configuration not stated),23,42*,-0.39,0.49,-3,3
CC(C)[C@@H](C(=O)N1CCNCC1)n1cc(CCO)nn1,x,x,x,-0.98,x,x
O=C(Nn1c(-c2ccccc2)nc2ccccc2c1=O)C1CCC1,-22,0,-0.14,-0.26,5,-2
O=c1cc(-c2ccccc2)[nH]c2nc3ccccc3n12,4,18,-6.5*,0.27,-6,-5
Cc1c(-c2nc(N)nc(Nc3ccc(F)cc3)n2)oc2ccccc12,-2,40*,1.6,0.69,7,-8
COC(=O)C1CCN(S(=O)(=O)c2ccc(OC)cc2)CC1,x,9,x,0.094,-2,-5
O=C(CN(C(=O)c1cc2c(s1)CCC2)C1CCCC1)NCc1cccs1,45,-7,0.022,0.0089,-6,-4
Cc1[nH]c2ccccc2c1NC(=O)CN1CCN(c2cccc(C(F)(F)F)c2)CC1,75*,28,-0.29,2.2,5,6
CN(C)C(=O)c1ccccc1Sc1ccc(Cl)cc1Cl,x,12,x,0.62,-2,5
CC1CCN(c2ccc(C(=O)NCc3cccs3)cn2)CC1,37,9,0.5,1.7,-8,10
CCO[C@@H]1OC(C(=O)N2CCOCC2)=C[C@H](c2ccccc2)[C@H]1CCCO,x,x,x,-0.5,x,x
Cc1ccc(C(=O)c2cn[nH]c2-c2cc(Cl)ccc2O)cc1,13,38*,-0.75,-0.99,0,16
O=C(NC(=S)Nc1cccc(Cl)c1N1CCCCC1)c1cccs1,x,52*,x,-0.3,6,-13
CC(=O)N1CCN=C1SCc1c(F)cccc1Cl,-3,32*,0.89,-0.81,3,6
CC12CCC(C(=O)Nc3cccc4ccccc34)(C1Br)C2(C)C (configuration not stated),x,40*,x,x,-3,-2
NS(=O)(=O)c1ccc(NC(=O)CN2CCCCC2)cc1,-22,5,-0.06,-0.01,19,0
COc1ccc(S(=O)(=O)NC2CC3CCC2C3)cc1Cl (configuration not stated),8,95*,0.31,-0.46,81*,3
O=c1c(-c2nc3ccccc3s2)cccn1Cc1ccc(Cl)c(Cl)c1,x,36*,x,0.6,-10,-15
CN(C)C=Nc1ccc2nn(-c3ccccc3)nc2c1,-4,13,-2.5*,0.069,-2,-4
Cc1ccc(-c2csc(N(CC3CCCO3)C(=O)c3ccco3)n2)cc1 (configuration not stated),67*,x,-0.92,x,x,x

# Screens (PubChem BioAssay)
